Among the data in ChEMBL document CHEMBL4513216, “Probing the Open Global Health Chemical Diversity Library for Multistage-Active Starting Points for Next-Generation Antimalarials” (ACS Infect Dis, 2020) are cytotoxicity values, retold here.

This series in a line: Toxicity liver stage against HepG2, at 10uM. It counts as cell-based. Set-up: test concentration 10 uM, cell line HepG2-A16-CD81EGFP. The following applies: human, HepG2-A16-CD81EGFP cells; read-out: INHIBITION
The essentials: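 Uninfected HepG2-A16-CD81EGFP cells, 3 × 10^3 per well, 1536-well, plated on prespotted compound at 10 μM final, parasite-free screening media added to match infected plates; puromycin 10 μM positive, DMSO 0.5% negative; run in parallel with 48 h PbLuc assay at 37 °C, 5% CO2; viability by CellTiter-Glo luminescence, normalized to controls.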
As for `COc1ccc2c(c1)nc1n2[C@@H](CNCc2cnn(C)c2)COC1`, the cytotoxicity at 10 µM is -6.8%. Take `O=c1[nH]ncn1-c1cccc(C(F)(F)F)c1`: the cytotoxicity at 10 µM is -2%. Consider `O=c1cc(N2CCNCC2)cnn1Cc1noc(C2CCCC2)n1`, for which the cytotoxicity at 10 µM is -53.5%. As to `CN(Cc1cccs1)C1CCC[C@@H]2CN(C(N)=O)C[C@H]12` (stereo partly specified), the cytotoxicity at 10 µM was determined as 18.6%. Take `CCn1nc2c(cc1=O)CN(Cc1nc(-c3cccs3)no1)CC2`: the cytotoxicity at 10 µM was -8.99%. Turning to `CC(=O)N1CCCCC1c1nc2c(c(NC3CCCC3)n1)CN(C)CC2` (stereo unspecified), the cytotoxicity at 10 µM was -13%. For `OCCN(Cc1ccncc1)CC1(c2ccc(Cl)cc2)CC1`, the cytotoxicity at 10 µM came out at 9.39%. With `Cc1noc2ncc(C(=O)N3CCCC(n4ccnc4C)C3)cc12` (stereo unspecified) the figure was -13.4%; with `Cn1nc(COc2cccnc2)c2c1CCN(c1ncccn1)C2`, -105%; with `CNC(=O)c1ccc(CN(C(C)C)C(C)C)o1`, -1.88%. `COc1ccccc1C1CNCCN1C(=O)c1ccc(F)cc1` (stereo unspecified): the cytotoxicity at 10 µM came out at 0.57%. In the case of `O=C1CN(C(=O)CN(CC2CCC2)CC(F)(F)F)CCN1`, the cytotoxicity at 10 µM is 0.821%. For the compound `Cn1c(C2CC2)nc2c1CCN(CC(=O)Nc1nccs1)C2`, the cytotoxicity at 10 µM was -9.83%. As to `Cc1ccncc1C(=O)N1CC[C@@]2(O)CCN(C3CCCCC3)C[C@H]2C1`, the cytotoxicity at 10 µM is -125%.

Turning to `CCn1c(C)cc(C(=O)N2CCC(Nc3ccc(C)nn3)CC2)c1C`, the cytotoxicity at 10 µM was -5.52%. Regarding `COc1ccc(F)c(CN2CCC3(CCC(=O)N(CC(N)=O)C3)CC2)c1`, the cytotoxicity at 10 µM stood at 12%. With `Fc1cccc(-c2nnn3c2COC(CNCc2cccs2)C3)c1` (stereo unspecified) the figure was 1.07%.

In the case of `CC(C)=CCN1CCN(Cc2ncc[nH]2)[C@H]2CS(=O)(=O)C[C@H]21`, the cytotoxicity at 10 µM is 5.44%. `CCn1nnc2c1CCN(S(C)(=O)=O)C2COCc1ccccc1` (stereo unspecified): the cytotoxicity at 10 µM is 0.196%. On to `CC(C)Nc1ncnc2c1CCN(C(=O)CCc1ccccc1)CC2`, for which the cytotoxicity at 10 µM was -72%. Take `CC(C(=O)N1CCOCC1)n1nc(-c2cccs2)cc(N)c1=O` (stereo unspecified): the cytotoxicity at 10 µM was determined as 8.74%. Turning to `CC(O)CN1CCC(CNCc2ccc(S(C)(=O)=O)cc2)CC1` (stereo unspecified), the cytotoxicity at 10 µM is -21.4%. Turning to `O=C(CCc1nc(-c2ccsc2)no1)NCC1CCN(C2CC2)C1` (stereo unspecified), the cytotoxicity at 10 µM stood at 3.23%. Take `OC(COc1ccccc1Br)COC1CCOCC1` (stereo unspecified): the cytotoxicity at 10 µM was -8%. On to `CCc1nc2c(N3CCC4(CC3)CC(=O)N(CC)C4)ncnc2o1`, for which the cytotoxicity at 10 µM is -3.2%. Under `CN(Cc1ccc2nsnc2c1)CC1(O)CNCCOC1` (stereo unspecified) stands -5.03%; under `c1ccc(-c2nnc3n2CCN(c2nc(C4CC4)ns2)C3)cc1`, 0.38%. Under `CCc1ccccc1C(=O)NS(=O)(=O)CCCC#N` stands -5.83%; under `Cc1cccc(C(=O)NC2CCN(c3cnn(C)c3)C2=O)c1C` (stereo unspecified), -1.2%; under `CC(C)c1ccc(-c2nonc2N)cc1`, -3.25%. For `CCc1c(C)nc(C)nc1N1C[C@@H](CN(C)C)[C@@H](CO)C1`, the cytotoxicity at 10 µM is -0.247%. With `Cc1cc(N)cc(C2CN(Cc3cc[nH]n3)CCO2)n1` (stereo unspecified), the cytotoxicity at 10 µM is -29.1%. Take `CCC(C)NC(=O)Nc1cccc(OC)c1` (stereo unspecified): the cytotoxicity at 10 µM stood at 0.554%.

Consider `O=c1[nH]c2nc(N3CCCCCC3)ncc2c(=O)n1-c1cccc(F)c1`, for which the cytotoxicity at 10 µM came to 6.39%. Take `C[C@]1(O)CN(Cc2cccc(C(=O)O)c2)CC[C@@H]1Oc1cccc(F)c1`: the cytotoxicity at 10 µM was -5.64%. `O=C1[C@@H]2CN(c3ncc(Cl)cc3F)C[C@]2(C(=O)O)CN1CC1CC1`: the cytotoxicity at 10 µM was -0.33%. Under `O=C(NCc1nc2ccccc2[nH]1)c1cnn2c1OCCC2` stands 0.0962%. In the case of `Cc1ccc(C(=O)N2CCc3ccc(=O)n(CCN(C)C)c3CC2)o1`, the cytotoxicity at 10 µM was -2.16%. Consider `COc1cccc2c(=O)n(Cc3nc(C)cc(O)n3)cnc12`, for which the cytotoxicity at 10 µM was 9.49%. Under `CC(C)NC(=O)C1CN(C(=O)c2ccc(F)cc2)CC12CCOCC2` (stereo unspecified) stands 1.08%; under `FC(F)(F)CCc1ccnc(N2CCN(CCc3ccncc3)CC2)n1`, -5.86%; under `CN1C(=O)CC(c2cnn(C)c2)C12CCN(C(=O)c1ccno1)CC2` (stereo unspecified), -74.1%. Under `COc1ccc(C2=CCN(C(=O)C3CC(=O)N(C4CC4)C3)CC2)cc1` (stereo unspecified) stands -6.66%.

Regarding `O=C(c1cnccn1)N1CCCC(Cc2cccc3ncccc23)C1` (stereo unspecified), the cytotoxicity at 10 µM amounted to 12%. With `CC1=Nc2c(c(O)nn2C(C)C)C(c2cn(C)nc2C)S1` (stereo unspecified) the figure was -3.53%; with `O=C(NCC1(N2CCOCC2)CCSC1)Nc1ccncc1` (stereo unspecified), 12.5%. Take `O=c1[nH]ncc(NCCOc2ccc3c(c2)OCO3)c1Cl`: the cytotoxicity at 10 µM worked out at 3.1%.

Turning to `O=C1[C@H]2CN(C(=O)[C@H]3CCCO3)C[C@H]2CN1CC1CC1`, the cytotoxicity at 10 µM is -6.66%. Regarding `CC(C)[C@H]1CN(c2ccnc(N)n2)C[C@@H]1NC(=O)C1(C#N)CCOCC1`, the cytotoxicity at 10 µM was -2.8%. Under `CN(C)c1ccc(CN2CCN(c3ccc(C#N)cc3)C(=O)C2)cn1` stands -28.2%; under `Cc1cc(CNCC2(O)CCOCC2)ccc1Br`, -0.378%; under `CC1=NN(c2ccc(C(=O)N3CCCC(n4ccnc4)C3)cc2)CC1` (stereo unspecified), -15.6%.

With `CCN1CCN(C(=O)c2cnc3c(cnn3C3CCCC3)c2)CC1`, the cytotoxicity at 10 µM is -14.1%. With `Cc1ccccc1Cn1cnc2oc(C)c(C(=O)O)c2c1=O` the figure was -1.49%; with `CC(C)c1cc(NC(=O)CN2CCC(N3CCNC3=O)CC2)on1`, -10.7%; with `Cc1nc(C)n(C2CCCN(C(=O)Cc3cccnc3)C2)n1` (stereo unspecified), -2.15%. With `O=C(CN1CCOC(c2ccccc2C(F)(F)F)C1)NC1CC1` (stereo unspecified) the figure was 3.02%; with `O=C(Cc1c(F)cccc1Cl)N1CCC(Nc2cccnn2)CC1`, -4.92%; with `Clc1ccccc1C1(c2ccnc(-c3ncccn3)n2)CCNCC1`, -6.28%. On to `O=C(CCN1CCCC1=O)Nc1cnn(-c2ccccc2Cl)c1`, for which the cytotoxicity at 10 µM was determined as 5.65%. Regarding `CCCN1C[C@@H]2CC[C@H]1CN(Cc1cccc(O)c1)C2`, the cytotoxicity at 10 µM was -122%. Turning to `Cc1ccc(CN(C)C(=O)c2cccc(NC(N)=O)c2)o1`, the cytotoxicity at 10 µM was 14.2%. As to `COc1ccc(NC(=O)c2ccc[nH]2)c(N2CCN(C(C)=O)CC2)n1`, the cytotoxicity at 10 µM was -11.2%. Under `CCSCC(C)NCc1cn2ccccc2n1` (stereo unspecified) stands -7.38%; under `Cc1ccc(CN2CCc3c(nc4cc(C5CC5)nn4c3O)C2)s1`, -3.69%; under `Cc1nc(CN2CCOC3(CCCN(c4nccs4)C3)C2)cs1` (stereo unspecified), 16.3%. As for `COCCC(=O)N1CCC2(CCCN(Cc3cc(OC)ccc3F)C2)C1` (stereo unspecified), the cytotoxicity at 10 µM amounted to 3.55%. For `Cc1nn(C)c(C)c1C1COCCN1C(=O)c1n[nH]c2ccccc12` (stereo unspecified), the cytotoxicity at 10 µM is -8.72%.

Regarding `Cn1ccnc1CN1C[C@H](N2CCOCC2)[C@@H]2OCCC[C@@H]21`, the cytotoxicity at 10 µM was 7.19%.

For the compound `Cc1ccc(C(=O)N2CC[C@H](N3CCOCC3)[C@H](CCCO)C2)cc1O`, the cytotoxicity at 10 µM is -154%.

With `COc1ncc(CN2CCOC(C)(C(=O)N3CCOCC3)C2)cn1` (stereo unspecified), the cytotoxicity at 10 µM was -9.49%.
